# Organism: Cavia porcellus
# Assay: In vitro inhibition of maximum force of contraction in guinea pig atria.
# Format: functional
# Conditions: not given
row,SMILES,Inhibition [%]
1,CCCCC(C)Oc1nsnc1C1=CCCN(C)C1.O=C(O)/C=C/C(=O)O (configuration not stated),15
2,CCCCSc1nsnc1C1=CCCN(C)C1.O=C(O)C(=O)O,45
3,CN1CCC=C(c2nsnc2Cl)C1,67
4,CCCCCCCc1nsnc1C1=CCCN(C)C1.O=C(O)C(=O)O,78
5,CCCCCCNc1nsnc1C1=CCCN(C)C1,84
6,CCCCCSc1nsnc1C1=CCCN(C)C1.O=C(O)C(=O)O,33
7,CSc1nsnc1C1=CCCN(C)C1.O=C(O)C(=O)O,100
8,CCC(C)CCOc1nsnc1C1=CCCN(C)C1.O=C(O)/C=C/C(=O)O (configuration not stated),0
9,CCCSc1nsnc1C1=CCCN(C)C1.O=C(O)C(=O)O,100
10,CCCOc1nsnc1C1=CCCN(C)C1.O=C(O)C(=O)O,100
11,CCCCCCSc1nsnc1C1=CCCN(C)C1.O=C(O)C(=O)O,56
12,CCCCOc1nsnc1C1=CCCN(C)C1.O=C(O)C(=O)O,71
13,CCOc1nsnc1C1=CCCN(C)C1.O=C(O)C(=O)O,0
14,CCCCCCCCOc1nsnc1C1=CCCN(C)C1.O=C(O)C(=O)O,0
15,CCCC(C)COc1nsnc1C1=CCCN(C)C1.O=C(O)/C=C/C(=O)O (configuration not stated),0
16,COc1nsnc1C1=CCCN(C)C1.O=C(O)C(=O)O,50
17,CCCCCCOc1nsnc1C1=CCCN(C)C1.O=C(O)C(=O)O,20

# Organism: Cavia porcellus
# Assay: In vitro inhibition of force of contraction in guinea pig atria.
# Format: functional
# Conditions: not given
row,SMILES,IC30 [nM]
1,CCCCC(C)Oc1nsnc1C1=CCCN(C)C1.O=C(O)/C=C/C(=O)O (configuration not stated),> 25000
2,CCCCSc1nsnc1C1=CCCN(C)C1.O=C(O)C(=O)O,100
3,CN1CCC=C(c2nsnc2Cl)C1,29400
4,CCCCCCCc1nsnc1C1=CCCN(C)C1.O=C(O)C(=O)O,5400
5,CCCCCCNc1nsnc1C1=CCCN(C)C1,13000
6,CCCCCSc1nsnc1C1=CCCN(C)C1.O=C(O)C(=O)O,5400
7,CSc1nsnc1C1=CCCN(C)C1.O=C(O)C(=O)O,300
8,CCC(C)CCOc1nsnc1C1=CCCN(C)C1.O=C(O)/C=C/C(=O)O (configuration not stated),> 75000
9,CCCSc1nsnc1C1=CCCN(C)C1.O=C(O)C(=O)O,50
10,CCCOc1nsnc1C1=CCCN(C)C1.O=C(O)C(=O)O,90
11,CCCCCCSc1nsnc1C1=CCCN(C)C1.O=C(O)C(=O)O,9700
12,CCCCOc1nsnc1C1=CCCN(C)C1.O=C(O)C(=O)O,200
13,CCOc1nsnc1C1=CCCN(C)C1.O=C(O)C(=O)O,> 75000
14,CCCCCCCCOc1nsnc1C1=CCCN(C)C1.O=C(O)C(=O)O,> 75000
15,CCCC(C)COc1nsnc1C1=CCCN(C)C1.O=C(O)/C=C/C(=O)O (configuration not stated),> 75000
16,COc1nsnc1C1=CCCN(C)C1.O=C(O)C(=O)O,1100
17,CCCCCCOc1nsnc1C1=CCCN(C)C1.O=C(O)C(=O)O,> 27000

# Molecular target: T1, Muscarinic acetylcholine receptor M1 (Rattus norvegicus, UniProt P08482)
# T1 sequence (P08482 whole entry): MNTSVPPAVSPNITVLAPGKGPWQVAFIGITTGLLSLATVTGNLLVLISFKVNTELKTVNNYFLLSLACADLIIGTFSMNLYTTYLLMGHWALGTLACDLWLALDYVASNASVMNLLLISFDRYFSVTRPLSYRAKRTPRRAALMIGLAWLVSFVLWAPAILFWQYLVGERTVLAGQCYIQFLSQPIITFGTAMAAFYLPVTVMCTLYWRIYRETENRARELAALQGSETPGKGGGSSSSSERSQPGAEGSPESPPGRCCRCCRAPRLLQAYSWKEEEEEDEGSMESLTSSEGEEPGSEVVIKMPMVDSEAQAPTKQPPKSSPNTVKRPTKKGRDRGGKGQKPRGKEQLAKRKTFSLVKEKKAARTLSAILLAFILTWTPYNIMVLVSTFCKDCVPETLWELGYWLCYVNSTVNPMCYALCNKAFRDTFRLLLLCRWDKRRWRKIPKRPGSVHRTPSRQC
# Assay: In vitro binding affinity against muscarinic acetylcholine receptor M1 from rat hippocampus, using [3H]pirenzepine (Pz) as radioligand
# Format: tissue-based
# Conditions: not given
row,SMILES,IC50 [nM]
1,CCCCC(C)Oc1nsnc1C1=CCCN(C)C1.O=C(O)/C=C/C(=O)O (configuration not stated),6.9
2,CCCCSc1nsnc1C1=CCCN(C)C1.O=C(O)C(=O)O,1.3
3,CCCCCCNc1nsnc1C1=CCCN(C)C1,105
4,CSc1nsnc1C1=CCCN(C)C1.O=C(O)C(=O)O,43
5,CCC(C)CCOc1nsnc1C1=CCCN(C)C1.O=C(O)/C=C/C(=O)O (configuration not stated),8.4
6,CCCSc1nsnc1C1=CCCN(C)C1.O=C(O)C(=O)O,4
7,CCCC(C)COc1nsnc1C1=CCCN(C)C1.O=C(O)/C=C/C(=O)O (configuration not stated),9

# Results, then the compound that gave them:
row,IC50 [nM],SMILES
1,18,CCCOc1nsnc1C1=CCCN(C)C1.O=C(O)C(=O)O
2,48,CCOc1nsnc1C1=CCCN(C)C1.O=C(O)C(=O)O
3,40,CCCCCCCCOc1nsnc1C1=CCCN(C)C1.O=C(O)C(=O)O
4,148,COc1nsnc1C1=CCCN(C)C1.O=C(O)C(=O)O

# Molecular target: T1, Muscarinic acetylcholine receptor M1
# Assay: In vitro binding affinity against Muscarinic acetylcholine receptor M1 from rat hippocampus, using [3H]oxotremorine-M (Oxo-M) as radioligand.
# Format: tissue-based
# Conditions: in the assay text read “cerebral cortex” for “hippocampus”
# Method in brief: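 Rat cortex (fresh, male Wistar) homogenized in 20 mM Hepes pH 7.4, spun 15 min at 4000g, and washed three times. Homogenate incubated with [3H]Oxo-M (1.0 nM final) for 30 min at 25 °C. […] Filtered and counted by scintillation. IC50 from at least four concentrations in triplicate, fitted by the Hill equation.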
row,IC50 [nM],SMILES
1,6.5,CCCCCCSc1nsnc1C1=CCCN(C)C1.O=C(O)C(=O)O

# Molecular target: T1, Muscarinic acetylcholine receptor M1
# Assay: In vitro binding affinity against Muscarinic acetylcholine receptor M1 from rat hippocampus, using [3H]pirenzepine (Pz) as radioligand.
# Format: tissue-based
# Conditions: not given
row,IC50 [nM],SMILES
1,5,CCCCCCSc1nsnc1C1=CCCN(C)C1.O=C(O)C(=O)O

# Organism: Oryctolagus cuniculus
# Assay: In vitro inhibition of maximum twitch height in electrically stimulated rabbit vas deferens.
# Format: functional
# Conditions: not given
# Method in brief: (§1)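 Vasa deferentia taken from rabbits under pentobarbital (60 mg/kg i.v.), held at 0.75 g tension and equilibrated ≥30 min. Field-stimulated at 0.5 ms, 40 V, 0.05 Hz. Cumulative concentration–effect curves run on prostatic and epididymal tissues, 3–5 preparations per concentration.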
row,SMILES,Inhibition [%]
1,CCCCC(C)Oc1nsnc1C1=CCCN(C)C1.O=C(O)/C=C/C(=O)O (configuration not stated),79
2,CCCCSc1nsnc1C1=CCCN(C)C1.O=C(O)C(=O)O,83
3,CCCCCCNc1nsnc1C1=CCCN(C)C1,65
4,CSc1nsnc1C1=CCCN(C)C1.O=C(O)C(=O)O,70
5,CCC(C)CCOc1nsnc1C1=CCCN(C)C1.O=C(O)/C=C/C(=O)O (configuration not stated),65
6,CCCSc1nsnc1C1=CCCN(C)C1.O=C(O)C(=O)O,42
7,CCCOc1nsnc1C1=CCCN(C)C1.O=C(O)C(=O)O,25
8,CCCCCCSc1nsnc1C1=CCCN(C)C1.O=C(O)C(=O)O,92
9,CCOc1nsnc1C1=CCCN(C)C1.O=C(O)C(=O)O,43
10,CCCCCCCCOc1nsnc1C1=CCCN(C)C1.O=C(O)C(=O)O,0
11,CCCC(C)COc1nsnc1C1=CCCN(C)C1.O=C(O)/C=C/C(=O)O (configuration not stated),32
12,COc1nsnc1C1=CCCN(C)C1.O=C(O)C(=O)O,47

# Organism: Oryctolagus cuniculus
# Assay: In vitro inhibition of twitch height in electrically stimulated rabbit vas deferens
# Format: functional
# Conditions: not given
# Method in brief: as §1
row,SMILES,IC50 [nM]
1,CCCCC(C)Oc1nsnc1C1=CCCN(C)C1.O=C(O)/C=C/C(=O)O (configuration not stated),7
2,CCCCSc1nsnc1C1=CCCN(C)C1.O=C(O)C(=O)O,0.003
3,CCCCCCNc1nsnc1C1=CCCN(C)C1,3000
4,CSc1nsnc1C1=CCCN(C)C1.O=C(O)C(=O)O,3
5,CCC(C)CCOc1nsnc1C1=CCCN(C)C1.O=C(O)/C=C/C(=O)O (configuration not stated),47

# Second part, the compound after the results:
row,IC50 [nM],SMILES
1,0.001,CCCCCCSc1nsnc1C1=CCCN(C)C1.O=C(O)C(=O)O
2,364,COc1nsnc1C1=CCCN(C)C1.O=C(O)C(=O)O

# Molecular target: T1, Muscarinic acetylcholine receptor M1
# Assay: In vitro binding affinity against muscarinic acetylcholine receptor M1 from rat cerebral cortex, using [3H]oxotremorine-M (Oxo-M) as radioligand
# Conditions: not given
row,SMILES,IC50 [nM]
1,CCCCC(C)Oc1nsnc1C1=CCCN(C)C1.O=C(O)/C=C/C(=O)O (configuration not stated),7
2,CCCCSc1nsnc1C1=CCCN(C)C1.O=C(O)C(=O)O,1.7
3,CCCCCCNc1nsnc1C1=CCCN(C)C1,60
4,CSc1nsnc1C1=CCCN(C)C1.O=C(O)C(=O)O,2.3
5,CCC(C)CCOc1nsnc1C1=CCCN(C)C1.O=C(O)/C=C/C(=O)O (configuration not stated),10
6,CCCSc1nsnc1C1=CCCN(C)C1.O=C(O)C(=O)O,0.9
7,CCCC(C)COc1nsnc1C1=CCCN(C)C1.O=C(O)/C=C/C(=O)O (configuration not stated),13

# Next, values leading:
row,IC50 [nM],SMILES
1,1.6,CCCOc1nsnc1C1=CCCN(C)C1.O=C(O)C(=O)O
2,5.7,CCOc1nsnc1C1=CCCN(C)C1.O=C(O)C(=O)O
3,30,CCCCCCCCOc1nsnc1C1=CCCN(C)C1.O=C(O)C(=O)O
4,22,COc1nsnc1C1=CCCN(C)C1.O=C(O)C(=O)O
